Measurements as given in publication PMC9069932 (RSC Advances, 2019).
Read-outs that look alike come from different tables or passages of the source.

Tests used:
Format in all cases: cell-based, human
T98G = experiment: MTT cell viability/proliferation assay, T98G; conditions: read-out: T98G IC50
Method in brief: (§1)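 Human lines grown at 37 °C, 5% CO2 with 10% FBS: U-118 MG in DMEM; T98G and HaCaT in EMEM. Seeded 1 × 10⁴ cells/well, left 24 h, then exposed 48 h to test compound at 7.81–1000 μg mL⁻¹ (eight twofold steps). MTT added at 0.5 mg mL⁻¹ final for 2 h. Formazan dissolved in DMSO, read at 492 nm against 690 nm reference. IC50 is the mean of ≥3 independent experiments.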

U-118 MG = experiment: MTT cell viability/proliferation assay, U-118 MG; conditions: read-out: U-118 MG IC50
Method in brief: as §1

HaCaT = experiment: MTT cell viability/proliferation assay, HaCaT; conditions: read-out: HaCaT IC50
Method in brief: as §1

T98G cells = experiment: Colony formation; conditions: for clonogenic survival compared to control cells: 20 μM; for reduction of cancer cell clonogenic potential: 50 μM
Method in brief: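 T98G cells seeded at 500 per well and allowed to adhere 24 h. Exposed to test compound at 2–100 μM in triplicate; after 24 h switched to compound-free medium, 7 days total. Colonies (≥50 cells) methanol-fixed, stained with 1% gentian violet and counted by light microscopy.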

[1] = MTT, 48 hours, glioblastoma multiforme cell line

Molecule	IC50 (T98G; Homo sapiens, T98G, 48 h)	IC50 (U-118 MG; Homo sapiens, U-118-MG, 48 h)	IC50 (HaCaT; Homo sapiens, HaCaT, 48 h)	clonogenic survival compared to control cells (T98G cells)	reduction of cancer cell clonogenic potential (T98G cells)	IC50 (T98G; [1])	IC50 (U-118 MG; [1])	IC50 (HaCaT; MTT, 48 hours, referential healthy cells)
CCOP(=O)(OCC)C(Cc1c(F)c(F)c(F)c(F)c1F)Nc1ccccc1 (stereo not shown) [Compound 1a, Diethyl (2-(perfluorophenyl)-1-(phenylamino)ethyl)phosphonate]	40.4 ± 6.2 µM	60.7 ± 8.9 µM	56.8 ± 7.4 µM					
CCOP(=O)(OCC)C(Cc1c(F)c(F)c(Sc2cccc(OC)c2)c(F)c1F)Nc1ccccc1 (stereo not shown) [Compound 2e, Diethyl (1-(phenylamino)-2-(2,3,5,6-tetrafluoro-4-((3-methoxyphenyl)thio)phenyl)ethyl)phosphonate]	20.4 ± 3.1 µM	21.4 ± 2.7 µM	10.1 ± 2.2 µM	30%	85%			
CCOP(=O)(OCC)C(Cc1c(F)c(F)c(Sc2cccc(N)c2)c(F)c1F)Nc1ccccc1 (stereo not shown) [Compound 2f, Diethyl (2-(4-((3-aminophenyl)thio)-2,3,5,6-tetrafluorophenyl)-1-(phenylamino)ethyl)phosphonate]	25.5 ± 1.9 µM	28.1 ± 3.6 µM	18.2 ± 3.4 µM	10%	98%			
CCOP(=O)(OCC)C(Cc1c(F)c(F)c(SCC(NC(C)=O)C(=O)OC)c(F)c1F)Nc1ccccc1 (stereo not shown) [Compound 2j, Methyl 2-acetamido-3-((4-(2-(diethoxyphosphoryl)-2-(phenylamino)ethyl)-2,3,5,6-tetrafluorophenyl)thio)propanoate]	82.7 ± 15.7 µM	> 100 µM	> 100 µM					
CCOP(=O)(OCC)C(Cc1c(F)c(F)c(Oc2ccc(Cl)cc2)c(F)c1F)Nc1ccccc1 (stereo not shown) [Compound 2r, Diethyl (2-(4-(4-chlorophenoxy)-2,3,5,6-tetrafluorophenyl)-1-(phenylamino)ethyl)phosphonate]	70.3 ± 8.3 µM	79.2 ± 6.4 µM	48.4 ± 7.4 µM					
O=c1[nH]c(=O)n([C@H]2C[C@H](O)[C@@H](CO)O2)cc1F [Compound 5-FdU, 5-fluoro-2′-deoxyuridine, reference compound]	5.57 ± 0.9 µM	23.4 ± 1.6 µM	4.42 ± 1.1 µM					
Diethyl (1-(phenylamino)-2-(2,3,5,6-tetrafluoro-4-(m-tolylthio)phenyl)ethyl)phosphonate [Compound 2b]						14.5 ± 3.3 µM	37.9 ± 2.5 µM	26.5 ± 4.7 µM
